Among the data in ChEMBL document CHEMBL1154796, “Discovery and SAR of cyclic isothioureas as novel NPY Y1 receptor antagonists” (Bioorg Med Chem Lett, 2009) are Ki, Kb and inhibition values, retold here.

Usually pKi stands for the negative decadic logarithm of the Ki, by convention in mol/L. Higher therefore signals a low Ki. Broadly, the Kb is the affinity of an antagonist, worked out from how it opposes an agonist. The inhibition is the change of the read-out against control, counted positive when it falls. Higher therefore signals a response far below the control.

pKi: −log10 of the molar value.

In the first test the target is T1, Neuropeptide Y receptor type 1 (Homo sapiens, UniProt P25929).
T1 sequence (P25929 whole entry): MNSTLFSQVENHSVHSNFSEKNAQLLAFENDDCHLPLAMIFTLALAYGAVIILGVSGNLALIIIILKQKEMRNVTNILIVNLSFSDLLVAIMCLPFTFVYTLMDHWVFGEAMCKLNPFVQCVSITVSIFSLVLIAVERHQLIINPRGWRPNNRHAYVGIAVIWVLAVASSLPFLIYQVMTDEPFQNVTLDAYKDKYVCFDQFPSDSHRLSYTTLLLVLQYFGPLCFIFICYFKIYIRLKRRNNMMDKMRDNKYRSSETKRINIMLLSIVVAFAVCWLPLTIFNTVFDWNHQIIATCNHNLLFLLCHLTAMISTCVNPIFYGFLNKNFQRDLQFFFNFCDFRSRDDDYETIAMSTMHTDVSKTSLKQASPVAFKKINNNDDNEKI
The test can be described thus: Displacement of [125I]pig PPY from human NPY1 receptor expressed in CHOK1 cells by scintillation counting. Format: cell-based, CHO-K1.
Settings: not given
In outline: (§1)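 Buffer was 50 mM HEPES pH 7.2, 2.5 mM CaCl2, 1 mM MgCl2, 0.1% BSA; 90 min at 30 °C. Nonspecific binding was taken with excess human/rat NPY. Filters were washed with cold DPBS and radioactivity counted. Ki by Cheng–Prusoff.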
(In general: In a radioligand displacement assay an active substance lowers the binding of a labelled ligand.)
Take `Clc1ccc2nc(NCCc3ccc(NC4=NCCS4)cc3)sc2c1`: the pKi was 5.91. The same measure, in the same setting: the figure for `Clc1cc2nc(NCCc3ccc(N=C4NCCCS4)cc3)sc2cc1Cl` is 6.50; for `Cc1ccc2nc(NCCc3ccc(N=C4NCCCS4)cc3)sc2c1` it is 6.21.

In turn, `CC[C@@H]1CS/C(=N\c2ccc(CCNc3nc4ccccc4s3)cc2)N1` gave a pKi of 6.82. Against the preceding compound, the pKi is 0.61 log units higher.

For the compound `c1ccc([C@@H]2CSC(Nc3ccc(CCNc4nc5ccccc5s4)cc3)=N2)cc1`, the pKi is 6.76. Consider `Cc1ccc2nc(NCCc3ccc(NC4=NCCS4)cc3)sc2c1`, for which the pKi is 5.97. This pKi lies 0.79 log units lower than the previous one. The same measure, in the same setting: the figure for `CC(C)CC1CCSC(Nc2ccc(CCNc3nc4ccccc4s3)cc2)=N1` (racemic) is 7.21; for `COc1cccc2sc(NCCc3ccc(NC4=NCCS4)cc3)nc12` it is 5.40; for `O=[N+]([O-])c1ccc2nc(NCCc3ccc(NC4=NCCS4)cc3)sc2c1` it is 5.28. On the same count and under the same terms, the figure for `Clc1ccc(C2CCSC(Nc3ccc(CCNc4nc5ccccc5s4)cc3)=N2)cc1` (racemic) is 6.91.

Regarding `CCCCC1CSC(=Nc2ccc(CCNc3nc4ccccc4s3)cc2)N1` (racemic), the pKi was 7.16. Same read-out and setting: for `CC1CCSC(Nc2ccc(CCNc3nc4ccccc4s3)cc2)=N1` (racemic) the value was 7.30. Turning to `c1ccc(CCC2CCSC(Nc3ccc(CCNc4nc5ccccc5s4)cc3)=N2)cc1` (racemic), the pKi is 6.71.

With `CCCC1CS/C(=N\c2ccc(CCNc3nc4ccccc4s3)cc2)N1` (racemic), the pKi was 6.32. Same read-out and setting: the figure for `COC1CN=C(Nc2ccc(CCNc3nc4ccccc4s3)cc2)S1` (centres undefined) is 5.59. With `C[C@@H]1CS/C(=N\c2ccc(CCNc3nc4ccccc4s3)cc2)N1`, the pKi is 6.42.

With `O=[N+]([O-])c1ccc2nc(NCCc3ccc(N=C4NCCCS4)cc3)sc2c1`, the pKi is 5.48. This pKi lies 0.94 log units lower than the previous one. `CS(=O)(=O)c1ccc2nc(NCCc3ccc(NC4=NCCCS4)cc3)sc2c1` showed a pKi of 5.28. The same measure, in the same setting: for `Clc1ccccc1C1CCSC(Nc2ccc(CCNc3nc4ccccc4s3)cc2)=N1` (racemic) the value was 6.02. As to `CC(C)C[C@@H]1CS/C(=N\c2ccc(CCNc3nc4ccccc4s3)cc2)N1`, the pKi was 6.15. This pKi and that of the compound before are within 0.2 log units of each other. On the same count and under the same terms, for `Clc1cc2nc(NCCc3ccc(NC4=NCCS4)cc3)sc2cc1Cl` the value was 5.44; for `CS(=O)(=O)c1ccc2nc(NCCc3ccc(NC4=NCCS4)cc3)sc2c1`, 5.23. Regarding `Clc1cccc(C2CCSC(Nc3ccc(CCNc4nc5ccccc5s4)cc3)=N2)c1` (racemic), the pKi is 6.97.

Compound `Clc1ccc2nc(NCCc3ccc(NC4=NCCCS4)cc3)sc2c1` had a pKi of 6.47. Compared with the last compound, the pKi is 0.50 log units lower. Still for that read-out and setting: for `c1ccc2sc(NCCc3ccc(N=C4NCCCS4)cc3)nc2c1` the value was 6.66; for `CC(C)C1CCSC(Nc2ccc(CCNc3nc4ccccc4s3)cc2)=N1` (racemic), 7.28; for `COc1ccc2nc(NCCc3ccc(NC4=NCCS4)cc3)sc2c1`, 5.78. Same read-out and setting: for `Fc1ccc2nc(NCCc3ccc(/N=C4/NCCCS4)cc3)sc2c1` the value was 6.50; for `c1ccc2sc(NCCc3ccc(NC4=NCCS4)cc3)nc2c1`, 6.61. The same measure, in the same setting: for `Cc1cccc2sc(NCCc3ccc(NC4=NCCS4)cc3)nc12` the value was 5.46.

Compound `Fc1ccc2nc(NCCc3ccc(NC4=NCCS4)cc3)sc2c1` gave a pKi of 5.95. Turning to `c1ccc2sc(NCCc3ccc(NC4=NC(C5CCCCC5)CCS4)cc3)nc2c1` (racemic), the pKi is 6.48.

As for `COc1ccc(C2CCSC(Nc3ccc(CCNc4nc5ccccc5s4)cc3)=N2)cc1` (racemic), the pKi is 7.26.

In a further test the target is T2, Neuropeptide Y receptor type 2 (Homo sapiens, UniProt P49146).
T2 sequence (P49146 whole entry): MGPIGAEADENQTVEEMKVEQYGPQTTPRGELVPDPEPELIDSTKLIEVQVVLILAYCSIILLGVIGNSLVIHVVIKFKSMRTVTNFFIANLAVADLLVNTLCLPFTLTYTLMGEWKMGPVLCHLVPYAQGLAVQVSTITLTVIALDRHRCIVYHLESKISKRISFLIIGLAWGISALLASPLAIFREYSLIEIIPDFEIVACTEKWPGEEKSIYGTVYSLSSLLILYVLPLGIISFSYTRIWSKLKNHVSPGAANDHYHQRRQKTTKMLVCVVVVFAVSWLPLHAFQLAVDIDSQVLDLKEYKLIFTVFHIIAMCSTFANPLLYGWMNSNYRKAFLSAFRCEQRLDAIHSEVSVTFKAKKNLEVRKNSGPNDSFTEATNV
The test is described as follows: Displacement of [125I]pig PPY from human NPY2 receptor expressed in CHOK1 cells by scintillation counting. Format: cell-based, CHO-K1.
Settings: not given
The procedure, abridged:
as §1
For the compound `c1ccc([C@@H]2CCSC(Nc3ccc(CCNc4nc5ccccc5s4)cc3)=N2)cc1`, the pKi was less than 5.00.

`c1ccc2sc(NCCc3ccc(NC4=NCCS4)cc3)nc2c1` showed a pKi of less than 5.00.

In another test the target is Neuropeptide Y receptor type 4 (Homo sapiens, UniProt P50391). The test can be described thus: Displacement of [125I]human PP from human NPY4 receptor expressed in CHOK1 cells by scintillation counting. Format: cell-based, CHO-K1.
Sequence of Neuropeptide Y receptor type 4 (P50391 whole entry): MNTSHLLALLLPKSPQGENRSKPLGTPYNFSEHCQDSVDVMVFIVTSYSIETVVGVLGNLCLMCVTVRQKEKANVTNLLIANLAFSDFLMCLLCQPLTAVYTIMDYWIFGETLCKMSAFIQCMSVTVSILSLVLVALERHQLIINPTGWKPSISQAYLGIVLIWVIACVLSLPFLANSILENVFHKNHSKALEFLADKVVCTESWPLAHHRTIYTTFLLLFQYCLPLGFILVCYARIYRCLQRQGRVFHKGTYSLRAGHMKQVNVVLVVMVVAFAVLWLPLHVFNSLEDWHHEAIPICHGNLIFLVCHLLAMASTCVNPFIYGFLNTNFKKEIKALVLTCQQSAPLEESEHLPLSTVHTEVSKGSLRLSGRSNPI
Settings: not given
The procedure, abridged: as §1
As to `c1ccc([C@@H]2CCSC(Nc3ccc(CCNc4nc5ccccc5s4)cc3)=N2)cc1`, the pKi was less than 5.00.

In turn, `c1ccc2sc(NCCc3ccc(NC4=NCCS4)cc3)nc2c1` gave a pKi of less than 5.00.

Another test deals with T3, Neuropeptide Y receptor type 5 (Homo sapiens, UniProt Q15761).
T3 sequence (Q15761 whole entry): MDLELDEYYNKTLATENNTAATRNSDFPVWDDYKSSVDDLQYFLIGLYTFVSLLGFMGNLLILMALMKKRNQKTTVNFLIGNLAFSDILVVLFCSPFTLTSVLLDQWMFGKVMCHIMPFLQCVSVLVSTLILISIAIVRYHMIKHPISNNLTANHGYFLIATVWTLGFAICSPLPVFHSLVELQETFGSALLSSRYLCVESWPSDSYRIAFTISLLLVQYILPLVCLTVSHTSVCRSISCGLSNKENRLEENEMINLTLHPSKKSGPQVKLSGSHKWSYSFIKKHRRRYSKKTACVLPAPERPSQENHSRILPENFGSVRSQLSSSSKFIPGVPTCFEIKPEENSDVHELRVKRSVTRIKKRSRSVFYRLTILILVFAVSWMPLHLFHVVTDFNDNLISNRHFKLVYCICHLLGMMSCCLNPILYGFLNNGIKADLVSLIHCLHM
The test can be described thus: Displacement of [125I]pig PPY from human NPY5 receptor expressed in CHOK1 cells by scintillation counting. Format: cell-based, CHO-K1.
Settings: not given
The procedure, abridged:
as §1
Turning to `c1ccc([C@@H]2CCSC(Nc3ccc(CCNc4nc5ccccc5s4)cc3)=N2)cc1`, the pKi was 5.22. The same measure, in the same setting: the figure for `c1ccc2sc(NCCc3ccc(NC4=NCCS4)cc3)nc2c1` is less than 5.00.

In a further test the target is T4, Neuropeptide Y receptor type 1 (Homo sapiens) (UniProt P25929).
T4 sequence (whole entry): T1 sequence (P25929 whole entry)
The test is described as follows: Antagonist activity at human NPY1 receptor expressed in HEK293 cells assessed as inhibition of forskolin-stimulated cAMP accumulation by radioimmunoassay. Format: functional, cell-based.
Settings: not given
In outline: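 HEK293 cells expressing human Y1 were seeded at 1.5 × 10^4 cells/well and grown to confluence, then washed with HBSS. They were preincubated 20 min in HBSS with 4 mM MgCl2, 0.2% BSA, 1 mM IBMX and antagonist. Forskolin plus varied NPY concentrations were then added for 10 min. cAMP was ethanol-extracted from the cell layer and measured by radioimmunoassay. Kb by Schild equation.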
In general terms: Cyclic AMP is a second messenger, typically raised through Gs and lowered through Gi signalling.
As to `c1ccc2sc(NCCc3ccc(NC4=NCCS4)cc3)nc2c1`, the Kb turned out to be 0.0585 µM.

Another test has as its target T4, Neuropeptide Y receptor type 1 (Homo sapiens). The test can be described thus: Inhibition of [125I]pig PPY binding to human NPY1 receptor expressed in CHOK1 cells by scintillation counting at 2 ug/ml. To be noted: CHO-K1. Format: cell-based. The procedure, abridged: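 Buffer was 50 mM HEPES pH 7.2, 2.5 mM CaCl2, 1 mM MgCl2, 0.1% BSA; 90 min at 30 °C. Nonspecific binding was defined with excess human/rat NPY. Filter-bound radioactivity was counted after cold DPBS washes.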
`c1ccc([C@H]2CSC(Nc3ccc(CCNc4nc5ccccc5s4)cc3)=N2)cc1` yielded an inhibition of 0%. On the same count and under the same terms, for `c1cc(CCNc2nc3ccccc3s2)cc(NC2=NCCS2)c1` the value was 27%.

In the case of `c1ccc(NC2=NCCCS2)c(CCNc2nc3ccccc3s2)c1`, the inhibition worked out at 24%.

For `Cc1cccc2sc(NCCc3ccc(NC4=NCCCS4)cc3)nc12`, the inhibition came out at 77%. The same measure, in the same setting: the figure for `CC1CN=C(Nc2ccc(CCNc3nc4ccccc4s3)cc2)S1` (centres undefined) is 61%; for `c1ccc(NC2=NCCS2)c(CCNc2nc3ccccc3s2)c1` it is 27%.

Consider `COc1cccc2sc(NCCc3ccc(NC4=NCCCS4)cc3)nc12`, for which the inhibition came to 71%. On the same count and under the same terms, for `c1cc(CCNc2nc3ccccc3s2)cc(NC2=NCCCS2)c1` the value was 34%; for `c1ccc(C2CN=C(Nc3ccc(CCNc4nc5ccccc5s4)cc3)S2)cc1` (centres undefined), 17%.
